Test results taken from paper PMC10883201 (Nature, 2023).
Values after ≈ are worked out from the molar mass of the structure shown.

Experiments:
C. albicans SN250 = test: Erg extraction experiment; assay type: cell-based, Candida albicans; conditions: C. albicans SN250, compound at 5 μM
[1] = ITC, Erg-containing LUVs; AmB–Erg binding data reported earlier; cited from earlier work
[2] = Solution stability in PBS buffer; assay type: physicochemical; conditions: PBS buffer at pH 6
Candida krusei = test: MIC assay; assay type: cell-based
Aspergillus fumigatus 91 = test: MIC assay; assay type: cell-based
[3] = ITC with Erg-containing large unilamellar vesicles; assay type: binding; conditions: ITC heat exchange
[4] = ITC with Chol-containing large unilamellar vesicles; assay type: binding; conditions: ITC heat exchange
[5] = test system: primary human renal proximal tubule epithelial cells; test: Cell viability assay; assay type: cell-based; conditions: up to highest concentration tested 50 μM
human red blood cells = test: Red blood cell lysis / permeabilization; assay type: cell-based; conditions: up to highest concentration tested 500 μM
K562 cells = test: Cell viability assay; assay type: cell-based, human; conditions: up to highest concentration tested 50 μM
Procedure, shortened: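 Suspension cells grown in complete IMDM with FBS and Pen-Strep at 37 °C, 5% CO2. Without trypsinization, suspension was adjusted to 12.5 × 10^5 cells ml−1 and held 3 h at 37 °C before compound. Exposure was 0.5–50 μM final in 1% DMSO, with DMSO and puromycin controls, for 24 h. Viability was by alamarBlue fluorescence after 3 h (ex 537/em 585 nm). Triplicate; average of three experiments.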

HepG2 liver cells = test: Cell viability assay; assay type: cell-based, human; conditions: up to highest concentration tested 50 μM
Procedure, shortened: (§1)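 Cells grown in complete MEM with FBS, Pen-Strep and non-essential amino acids at 37 °C, 5% CO2. Trypsinized cells were adjusted to 5 × 10^5 cells ml−1, seeded at 10^4 cells per well, and held 3 h at 37 °C. Compound was then added at 0.5–50 μM final in 1% DMSO, with DMSO and puromycin controls, for 24 h. alamarBlue was read after 3 h (ex 537/em 585 nm). Triplicate; average of three experiments.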

H9c2 myocardial cells = test: Cell viability assay; assay type: cell-based, rat; conditions: up to highest concentration tested 50 μM
Procedure, shortened: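 Rat myocardial cells maintained in complete DMEM with FBS, Pen-Strep and non-essential amino acids, 37 °C, 5% CO2. After trypsinization, cells at 5 × 10^5 cells ml−1 were seeded at […] and rested 3 h. Compound was given at 0.5–50 μM final (1% DMSO) for 24 h, with DMSO and puromycin controls. alamarBlue was added 3 h, then fluorescence read at 537/585 nm. Triplicate; mean of three experiments.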

SH-SY5Y neural cells = test: Cell viability assay; assay type: cell-based, human; conditions: up to highest concentration tested 50 μM
Procedure, shortened: as §1

[6] = Renal toxicity in mice, 24 h post single IV dose; assay type: in vivo, female CD-1 mice

solution stability [2] | SMILES | T50% (time required for 50% Erg extraction) (C. albicans SN250) [h] | ΔΔHErg (ΔHsterol – ΔHsterol-free) [1] [µcal] | MIC (Candida krusei) [µM] | MIC (Aspergillus fumigatus 91) [µM] | Erg binding [3] | Chol binding [4] | toxicity [5] | toxicity (human red blood cells) | toxicity (K562 cells) | toxicity (HepG2 liver cells) | toxicity (H9c2 myocardial cells) | toxicity (SH-SY5Y neural cells) | kidney injury biomarkers ([6]; 24 h after single IV 45 mg/kg dose) | renal biomarkers ([6]; doses of ≥45 mg kg^−1, single IV, 24 h, 1:2 deoxycholate formulation)
– | C[C@@H]1[C@H](O)[C@@H](C)/C=C/C=C/C=C/C=C/C=C/C=C/C=C/[C@H](O[C@@H]2O[C@H](C)[C@@H](O)[C@H](N)[C@@H]2O)C[C@@H]2O[C@](O)(C[C@@H](O)C[C@@H](O)[C@H](O)CC[C@@H](O)C[C@@H](O)CC(=O)O[C@H]1C)C[C@H](O)[C@H]2C(=O)O [AmB, amphotericin B, reference compound] | 0.92 | -42.4 ± 11.2 | – | – | – | – | – | – | – | – | – | – | – | –
unstable | CC1C=CC=CC=CC=CC=CC=CC=CC(OC2CC(N)C(O)C(C)O2)CC2OC(O)(CC(O)CC(O)C(O)CCC(O)CC(O)CC(=O)OC(C)C(C)C1O)CC(O)C2C(=O)O (stereo not shown) [C2′deOAmB] | – | – | – | – | – | – | – | – | – | – | – | – | – | –
– | C[C@@H]1[C@H](O)[C@@H](C)/C=C/C=C/C=C/C=C/C=C/C=C/C=C/[C@H](O[C@@H]2O[C@H](C)[C@@H](O)[C@H](N)[C@H]2O)C[C@@H]2O[C@](O)(C[C@@H](O)C[C@@H](O)[C@H](O)CC[C@@H](O)C[C@@H](O)CC(=O)O[C@H]1C)C[C@H](O)[C@H]2C(=O)O [C2′epiAmB] | 2.75 | – | 1 (≈ 0.924 µg/mL) | > 32 | retained, albeit diminished, capacity to bind Erg | no binding | no toxicity | no toxicity | no toxicity | no toxicity | no toxicity | no toxicity | do not elevate kidney injury biomarkers | no elevation of renal biomarkers
